≈ marks a conversion by molar mass, not a printed value. Calls of active or inactive are those of the source. The calls are words filed in the database; no cut-off is given here.
Experiments:
[1] = Cytotoxicity against human HepG2(2.2.15) cells; format: cell-based
Summary of the method: (§1)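 Run in cultures of 2.2.15 cells. Inhibition of HBV replication reported as EC50 and EC90, and cytotoxicity in the same cells as CC50, all in µg/mL. A selectivity index was taken from cytotoxic and antiviral concentrations.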

Hepatitis B virus = assay: Antiviral activity against Hepatitis B virus replication in human HepG2(2.2.15) cells; format: functional, organism-based; summary of the method: as §1
[2] = tested on: Mycobacterium tuberculosis; assay: Antituberculosis activity against Mycobacterium tuberculosis; format: functional, organism-based
Plasmodium falciparum [3] = assay: Antimalarial activity against Plasmodium falciparum W2; format: functional
Plasmodium falciparum [4] = assay: Antimalarial activity against Plasmodium falciparum D6; format: functional
Cryptococcus neoformans = assay: Antifungal activity against Cryptococcus neoformans; format: functional
Staphylococcus aureus [5] = assay: Antibacterial activity against methicillin-resistant Staphylococcus aureus; format: functional
Staphylococcus aureus [6] = assay: Antibacterial activity against Staphylococcus aureus; format: functional
Candida albicans = assay: Antifungal activity against Candida albicans; format: functional

Structure (SMILES) | Activity [2] | further results
CC(C)=CCC[C@H](C)c1cc([N+](=O)[O-])c(C)cc1O | inactive | CC50 [1]: 39 µg/mL (≈ 148 µM); EC50 (Hepatitis B virus): 61 µg/mL (≈ 232 µM); EC90 (Hepatitis B virus): 203 µg/mL (≈ 771 µM)
Cc1ccc([C@@H](C)CCC[C@H](C)C(=O)O)c(O)c1 | inactive | –
Cc1ccc([C@@H](C)CCC[C@H](C)CO)c(O)c1 | inactive | –
Cc1ccc([C@@H](C)CCC(=O)O)c(O)c1 | inactive | –
CC(C)=CCC[C@H](C)c1ccc(C)cc1OC(=O)c1ccncc1 | inactive | –
Cc1ccc([C@@H](C)CCCC(C)(C)O)c(OC(=O)c2ccncc2)c1 | inactive | –
C/C(=C\CC[C@H](C)c1ccc(C)cc1O)CO | inactive | –
Cc1ccc([C@@H](C)CCCC(C)(C)O)c(O)c1 | inactive | –
Cc1ccc([C@@H](C)CCC(=O)C(C)(C)O)c(O)c1 | inactive | –
C/C(C=O)=C\CC[C@H](C)c1ccc(CO)cc1O | inactive | –
Cc1ccc([C@@H](C)CCCC(C)(C)O)c(O[C@H]2O[C@H](CO)[C@@H](O)[C@H](O)[C@H]2O)c1 | inactive | –
Cc1ccc([C@@H](C)CCCC(C)C(=O)O)c(O)c1 (some centres not stated) | inactive | –
C/C(=C\CC[C@H](C)c1ccc(CO)cc1O)CO | inactive | –
Cc1ccc([C@@H](C)CCC[C@@H](C)C(=O)O)c(O)c1 | inactive | –
Cc1ccc([C@@H](C)CC[C@H](O)C(C)(C)O)c(O)c1 | inactive | –
Cc1ccc([C@@H](C)CCCC(C)CO)c(O)c1 (some centres not stated) | inactive | –
CC(C)=CCC[C@H](C)c1ccc(C)cc1O[C@H]1O[C@H](CO)[C@@H](O)[C@H](O)[C@H]1O | inactive | –
Cc1ccc([C@@H](C)CCC[C@@H](C)CO)c(O)c1 | inactive | –
Cc1ccc([C@@H](C)CC[C@@H](O)C(C)(C)O)c(O)c1 | inactive | –
CC(C)=CCC[C@H](C)c1ccc(CO)cc1O | inactive | MIC (Plasmodium falciparum [3]): 2.9 µg/mL (≈ 12.4 µM); MIC (Plasmodium falciparum [4]): 3.8 µg/mL (≈ 16.2 µM)
CC(C)=CCC[C@H](C)c1ccc(C)c([N+](=O)[O-])c1O | inactive | –
CC(C)=CCC[C@H](C)c1ccc(C)cc1O | inactive | MFC (Cryptococcus neoformans): 12.5 µg/mL (≈ 57.3 µM); MIC (Cryptococcus neoformans): 7.5 µg/mL (≈ 34.4 µM); MBC (Staphylococcus aureus [5]): 12.5 µg/mL (≈ 57.3 µM); MIC (Staphylococcus aureus [5]): 7.5 µg/mL (≈ 34.4 µM); MBC (Staphylococcus aureus [6]): 12.5 µg/mL (≈ 57.3 µM); MIC (Staphylococcus aureus [6]): 7.5 µg/mL (≈ 34.4 µM); MFC (Candida albicans): 12.5 µg/mL (≈ 57.3 µM); MIC (Candida albicans): 7.5 µg/mL (≈ 34.4 µM); MIC (Plasmodium falciparum [3]): 1.8 µg/mL (≈ 8.24 µM); MIC (Plasmodium falciparum [4]): 3.6 µg/mL (≈ 16.5 µM)
